Source: article PMC9299459 (Clinical Pharmacology in Drug Development, 2021)
Entries after “also recorded” stand apart in the source; their conditions may differ. Like-named read-outs stand apart in the source and are kept apart here.

What was measured:
[1] = type: in vivo, human; conditions: for AUC(0-inf): AUCinf; for AUC(0-t): AUClast
Safety and tolerability = type: in vivo, human; conditions: healthy participants
Summary of the method: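 Open-label, randomized, 2-period, 2-sequence crossover in healthy men and women of non-childbearing potential, aged 18–55 years. Arms were a single oral 250 mg dose of test compound after overnight fast, or the same dose on day 5 of proton pump inhibitor 40 mg daily for 5 days. Dosing was supervised, in the morning with 240 mL water. All participants dosed at least once were included. AEs, ECGs, vital signs and safety labs were reviewed throughout.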

[2] = aqueous solution, cited from earlier work
[3] = repeated administration; cited from earlier work
[4] = healthy participants, plasma, single oral crizotinib 250 mg on day 5 of esomeprazole 40 mg/day (n = 15)
[5] = healthy participants, single oral crizotinib 250 mg on day 5 of esomeprazole 40 mg/day (n = 15)
[6] = human, plasma, oral, 250 mg, Adjusted Geometric Mean, Reference, Reference: single 250-mg crizotinib dose after overnight fasting
[7] = human, plasma, oral, Adjusted Geometric Mean, Test, Test: esomeprazole 40 mg per day for 5 days and single 250-mg crizotinib dose after overnight fasting on day 5
[8] = human, plasma, po, 250 mg, Arithmetic Mean ± SD, healthy participants, plasma, single oral crizotinib 250 mg on day 5 of esomeprazole 40 mg/day (n = 15)
[9] = human, plasma, po, 250 mg, Geometric Mean (%CV), healthy participants, plasma, single oral crizotinib 250 mg on day 5 of esomeprazole 40 mg/day (n = 15)
[10] = N = 15 per treatment, MedDRA preferred term
[11] = Reference: single 250-mg crizotinib dose after overnight fasting
[12] = Test: esomeprazole 40 mg per day for 5 days and single 250-mg crizotinib dose after overnight fasting on day 5
[13] = molar ratio PF-06260182/crizotinib, single oral crizotinib 250 mg alone (n = 15)

SMILES: C[C@@H](Oc1cc(-c2cnn(C3CCNCC3)c2)cnc1N)c1c(Cl)ccc(F)c1Cl [Crizotinib]
- Effect of esomeprazole coadministration on peak exposure (Cmax) ([1]; esomeprazole 40 mg once daily x 5 days, single crizotinib 250 mg): did not affect; also recorded: no effect
- tmax, median (range) [1, 4]: 5.00 (3.00‐6.00) h
- CL/F (apparent clearance after oral dose), Arithmetic Mean ± SD [1, 5]: 124.8 ± 40.9 L/h
- CL/F (apparent clearance after oral dose), Geometric Mean (%CV) [1, 5]: 117.8 (33) L/h
- AUC(0-inf) [1, 6]: 2370 ng·h/mL
- AUC(0-t) [1, 6]: 2240 ng·h/mL
- Cmax [1, 6]: 115 ng/mL
- AUC(0-inf) [1, 7]: 2120 ng·h/mL
- AUC(0-t) [1, 7]: 2010 ng·h/mL
- Cmax [1, 7]: 117 ng/mL
- Tmax ([1]; human, plasma, po, 250 mg): 5 h
- half-life ([1]; human, plasma, po, 250 mg): 35.8 ± 4.4 h
- AUC(0-inf) [1, 8]: 2260 ± 891 ng·h/mL
- AUC(0-inf) [1, 9]: 2120 ng·h/mL
- AUC(0-t) [1, 8]: 2170 ± 876 ng·h/mL
- AUC(0-t) [1, 9]: 2020 ng·h/mL
- Cmax [1, 8]: 119 ± 32.9 ng/mL
- Cmax [1, 9]: 115 ng/mL
- half-life ([1]; human, plasma, po, 250 mg, t1/2 (terminal elimination half-life), Arithmetic Mean ± SD, healthy participants, plasma, single oral crizotinib 250 mg after overnight fast, alone (n = 15)): 33.2 ± 7 h
- Median time to Cmax ([1]; with or without esomeprazole, single crizotinib 250 mg): 5 h
- gastrointestinal disorders (system organ class), all causality (Safety and tolerability): 11 participants
- nervous system disorders (system organ class), all causality (Safety and tolerability): 4 participants
- treatment-related gastrointestinal disorders (system organ class) (Safety and tolerability): 11 participants
- Discontinuations due to AEs, all causality (Safety and tolerability; N = 15 per treatment): 0
- Dose reductions or temporary discontinuation due to AEs (Safety and tolerability; N = 15 per treatment): 0
- Participants with AEs, all causality (Safety and tolerability; N = 15 per treatment): 12 (12)
- Participants with AEs, treatment-related (Safety and tolerability; N = 15 per treatment): 12 (12)
- Participants with serious AEs (Safety and tolerability; N = 15 per treatment): 0
- Participants with severe AEs (Safety and tolerability; N = 15 per treatment): 0
- Abdominal pain upper, all causality (Safety and tolerability; [10]): 0
- Abdominal pain, all causality (Safety and tolerability; [10]): 3 (3)
- Abdominal pain, treatment-related (Safety and tolerability; [10]): 3 (3)
- Abnormal gastrointestinal sounds, all causality (Safety and tolerability; [10]): 1 (1)
- Abnormal gastrointestinal sounds, treatment-related (Safety and tolerability; [10]): 1 (1)
- Diarrhea, all causality (Safety and tolerability; [10]): 11 (11)
- Diarrhea, treatment-related (Safety and tolerability; [10]): 11 (11)
- Dizziness, all causality (Safety and tolerability; [10]): 2 (2)
- Dizziness, treatment-related (Safety and tolerability; [10]): 2 (2)
- Fatigue, all causality (Safety and tolerability; [10]): 2 (2)
- Fatigue, treatment-related (Safety and tolerability; [10]): 2 (2)
- Headache, all causality (Safety and tolerability; [10]): 2 (2)
- Headache, treatment-related (Safety and tolerability; [10]): 2 (2)
- Nausea, all causality (Safety and tolerability; [10]): 2 (2)
- Nausea, treatment-related (Safety and tolerability; [10]): 2 (2)
- Number of AEs, all causality (Safety and tolerability; treatment-emergent): 28
- Number of AEs, treatment-related (Safety and tolerability; treatment-emergent): 24
- Number of AEs, treatment-related (Safety and tolerability; treatment-emergent, listed as crizotinib): Twenty‐four
- Overall safety and tolerability (Safety and tolerability; single 250-mg dose): generally safe and well tolerated
- solubility ([2]; pH 1.6): > 10000 µg/mL
- solubility ([2]; pH 8.2): < 100 µg/mL
- time to steady state [3]: 15 days

SMILES: CC(Oc1cc(-c2cnn(C3CCNC(=O)C3)c2)cnc1N)c1c(Cl)ccc(F)c1Cl (stereo not shown) [PF‐06260182]
- AUCinf, Adjusted Geometric Mean, Reference [1, 11]: 446.0 ng·h/mL
- AUClast, Adjusted Geometric Mean, Reference [1, 11]: 436.9 ng·h/mL
- Cmax, Adjusted Geometric Mean, Reference [1, 11]: 34.8 ng/mL
- AUCinf, Adjusted Geometric Mean, Test [1, 12]: 367.8 ng·h/mL
- AUClast, Adjusted Geometric Mean, Test [1, 12]: 359.8 ng·h/mL
- Cmax, Adjusted Geometric Mean, Test [1, 12]: 26.9 ng/mL
- apparent t1/2, mean value ([1]; both treatments (crizotinib alone and with esomeprazole)): ≈ 20 hours
- AUCinf, Arithmetic Mean ± SD [1, 4]: 383 ± 127 ng·h/mL
- AUCinf, Geometric Mean (%CV) [1, 4]: 364 (33) ng • h/mL
- AUClast, Arithmetic Mean ± SD [1, 4]: 376 ± 126 ng·h/mL
- AUClast, Geometric Mean (%CV) [1, 4]: 357 (34) ng • h/mL
- Cmax, Arithmetic Mean ± SD [1, 4]: 27.7 ± 6.8 ng/mL
- Cmax, Geometric Mean (%CV) [1, 4]: 26.8 (25) ng/mL
- t1/2 (terminal elimination half-life), Arithmetic Mean ± SD [1, 4]: 19.5 ± 5.9 h
- tmax, median (range) [1, 4]: 6.00 (5.00‐8.05) h
- MRAUCinf (metabolite to parent ratio of AUCinf), Geometric Mean (%CV) ([1]; molar ratio PF-06260182/crizotinib, single oral crizotinib 250 mg alone (n = 14)): 0.18 (16)
- MRAUClast (metabolite to parent ratio of AUClast), Geometric Mean (%CV) [1, 13]: 0.19 (18)
- MRCmax (metabolite to parent ratio of Cmax), Geometric Mean (%CV) [1, 13]: 0.29 (26)

SMILES: COc1ccc2nc([S@@+]([O-])Cc3ncc(C)c(OC)c3C)[nH]c2c1 [esomeprazole, Esomeprazole]
- gastrointestinal disorders (system organ class), all causality (Safety and tolerability): 3 participants
- nervous system disorders (system organ class), all causality (Safety and tolerability): 2 participants
- treatment-related gastrointestinal disorders (system organ class) (Safety and tolerability): 3 participants
- Number of AEs, treatment-related (Safety and tolerability; treatment-emergent): 7
